# Results pooled from the literature.
# Each line is one published result; the experiments were not run side by side.
# Target: G protein-coupled receptor kinase 4 (GRK4, Homo sapiens, UniProt P32298)
SMILES,observed,action,method,concentration,endpoint,result
C=CC(=O)N1CCC[C@@H](n2nc(-c3ccc(Oc4ccccc4)cc3)c3c(N)ncnc32)C1,enzyme activity,inhibitor,,1 µM,inhibition,3%
CN1CCN(C(=O)c2ccc(NC(=O)Nc3ccc(N(C)c4ccnc(Nc5ccc(CS(C)(=O)=O)cc5)n4)cc3)cc2)CC1,binding,,,1 µM,remaining binding,4.5%
CC(C)S(=O)(=O)c1ccc2nccc(Nc3ccc4sc(C5CCCC5)nc4c3)c2c1,enzyme activity,inhibitor,,1 µM,activity vs control,112%
Cc1ccc(NC(=O)c2ccnc(C(F)(F)F)c2)cc1-c1cc(OCCO)nc(N2CCOCC2)c1,binding,,,1 µM,remaining binding,99%
CNS(=O)(=O)c1ccc(Nc2ncc(C(F)(F)F)c(N3CCC[C@](C)(O)C3)n2)c(C)c1,binding,,competition with immobilised ligand,1 µM,remaining binding,100%
CCCCC(=O)Nc1ccc(-c2ccc3ncn(CCC)c(=O)c3c2)cn1,binding,,competition with immobilised ligand,0.5 µM,remaining binding,93%
C=CC(=O)N1CCC([C@@H]2CCNc3c(C(N)=O)c(-c4ccc(Oc5ccccc5)cc4)nn32)CC1,enzyme activity,inhibitor,,1 µM,inhibition,8%
C1=C/COCc2cc(ccc2OCCN2CCCC2)Nc2nccc(n2)-c2cccc(c2)COC/1,binding,,,0.1 µM,remaining binding,13%
C[C@]1(O)CCCN(c2nc(Nc3ccc(S(=O)(=O)N[C@H]4CC[C@H](CN5CCN(c6ccc(C7CCC(=O)NC7=O)cc6F)CC5)CC4)cc3F)ncc2C(F)(F)F)C1 (stereo partly drawn),binding,,competition with immobilised ligand,1 µM,remaining binding,87%
